This is an account of results in ChEMBL document CHEMBL1629532, “Design, synthesis, and structure-activity relationships of 3-ethynyl-1H-indazoles as inhibitors of the phosphatidylinositol 3-kinase signaling pathway” (J Med Chem, 2010).

Data set [1] addresses T1, Serine/threonine-protein kinase mTOR (Homo sapiens, UniProt P42345). Description: Inhibition of mTOR by LanthaScreen Eu kinase binding assay. Put shortly:
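Eu kinase binding TR-FRET displacement with FRAP1 (mTOR) at 5 nM, kinase tracer 20 nM and Eu-anti-GST antibody 2 nM, all final. Buffer 25 mM Tris-HCl, 5 mM MgCl2, 0.02% CHAPS.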
(In general: TR-FRET usually uses a lanthanide donor and a delayed reading to cut background.)

The test system of the next data set is MDA-MB-231. Description: Growth inhibition of human MDA-MB-231 cells after 72 hrs by ATPlite assay. The data set is classed as functional. Particulars: MDA-MB-231, 72 h. The essentials:
(§1)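 Cells seeded at about 3000 per well, grown 24 h, then given fresh medium and test compound in triplicate at 0.5 to 100µM in DMSO (0.5% final). Exposure 72 h at 37 °C, 5% CO₂. Viability measured by ATPlite luminescence and normalized to DMSO-treated controls. GI50 obtained by curve fitting. HeLa cultured in DMEM/10% FBS; MCF7, MDA-MB-231 and PC3 cultured in RPMI+GlutaMAX/10% FBS.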
Background: ATP-based viability assays read luminescence as a measure of living cells.

The target in data set [2] is Phosphatidylinositol 4,5-bisphosphate 3-kinase catalytic subunit alpha isoform (Homo sapiens, UniProt P42336). Description: Inhibition of PI3Kalpha by LanthaScreen Eu kinase binding assay. The essentials:
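Eu kinase binding TR-FRET assay (tracer displacement). PIK3CA/PIK3R1 at 5 nM with kinase tracer 20 nM and Eu-anti-His antibody 2 nM, all final. Buffer 25 mM Tris-HCl, 5 mM MgCl2, 0.02% CHAPS.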

Data set [3] concerns the target T2, Phosphatidylinositol 4,5-bisphosphate 3-kinase catalytic subunit delta isoform (Homo sapiens, UniProt O00329).
T2 sequence (O00329 whole entry): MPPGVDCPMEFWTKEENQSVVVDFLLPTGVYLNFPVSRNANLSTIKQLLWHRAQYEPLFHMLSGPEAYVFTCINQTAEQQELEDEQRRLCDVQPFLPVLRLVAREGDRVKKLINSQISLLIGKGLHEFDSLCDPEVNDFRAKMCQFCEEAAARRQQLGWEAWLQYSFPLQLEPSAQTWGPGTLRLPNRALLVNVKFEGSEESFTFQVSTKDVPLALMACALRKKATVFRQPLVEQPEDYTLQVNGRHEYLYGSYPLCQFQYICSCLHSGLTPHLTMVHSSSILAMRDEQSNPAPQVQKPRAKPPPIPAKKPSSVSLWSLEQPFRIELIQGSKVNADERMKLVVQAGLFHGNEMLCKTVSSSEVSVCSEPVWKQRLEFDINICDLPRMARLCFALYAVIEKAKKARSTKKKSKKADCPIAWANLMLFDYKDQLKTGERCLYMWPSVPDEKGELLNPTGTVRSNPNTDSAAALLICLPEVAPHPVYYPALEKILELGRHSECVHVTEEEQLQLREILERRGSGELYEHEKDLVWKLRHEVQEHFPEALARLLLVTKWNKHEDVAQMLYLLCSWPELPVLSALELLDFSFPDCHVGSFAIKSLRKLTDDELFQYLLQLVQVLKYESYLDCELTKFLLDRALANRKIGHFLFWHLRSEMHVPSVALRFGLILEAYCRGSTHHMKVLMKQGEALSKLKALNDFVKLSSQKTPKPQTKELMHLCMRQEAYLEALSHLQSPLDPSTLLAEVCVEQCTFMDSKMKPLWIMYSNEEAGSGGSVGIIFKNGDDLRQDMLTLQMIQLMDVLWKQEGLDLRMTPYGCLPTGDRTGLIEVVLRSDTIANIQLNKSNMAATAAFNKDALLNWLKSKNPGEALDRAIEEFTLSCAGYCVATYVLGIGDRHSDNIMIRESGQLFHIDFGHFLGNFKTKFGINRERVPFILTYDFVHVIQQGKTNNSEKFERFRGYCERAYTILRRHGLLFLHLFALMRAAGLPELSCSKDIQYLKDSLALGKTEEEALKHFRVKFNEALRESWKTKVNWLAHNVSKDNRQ
The data set is described as follows: Inhibition of PI3Kdelta. The conditions noted are these: read-out: IC50.

In data set [4] the target is RAC-alpha serine/threonine-protein kinase (Homo sapiens) (UniProt P31749). Description: Inhibition of AKT1 by biochemical assay.
Another data set deals with PC-3. Description: Growth inhibition of human PC3 cells after 72 hrs by ATPlite assay. The data set is classed as functional. The conditions noted are these: PC-3, 72 h. Put shortly:
as §1

The next data set relates to MCF7. Description: Growth inhibition of human MCF7 cells after 72 hrs by ATPlite assay. The data set is classed as functional. The conditions noted are these: MCF7, 72 h. The essentials: as §1
The target in data set [5] is Phosphatidylinositol 4,5-bisphosphate 3-kinase catalytic subunit gamma isoform (Homo sapiens, UniProt P48736). Description: Inhibition of PI3Kgamma.
The target of data set [6] is T1, Serine/threonine-protein kinase mTOR. Description: Inhibition of mTORC1 expressed in HEK293 cells assessed as PRAS40 Ser183 phosphorylation level by LanthaScreen cellular assay. The data set is classed as cell-based. Put shortly: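 HEK293E cells stably expressing GFP-substrate fusions (AKT for pThr308; PRAS40 for pSer183), 20,000 per well, serum-starved overnight in low-glucose DMEM + 0.1% BSA. Lysed with 2 nM Tb-labeled phosphospecific antibody; TR-FRET read after 2 h at room temperature. IC50 by curve fitting.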

Data set [7] deals with T3, 3-phosphoinositide-dependent protein kinase 1 (Homo sapiens, UniProt O15530).
T3 sequence (O15530 whole entry): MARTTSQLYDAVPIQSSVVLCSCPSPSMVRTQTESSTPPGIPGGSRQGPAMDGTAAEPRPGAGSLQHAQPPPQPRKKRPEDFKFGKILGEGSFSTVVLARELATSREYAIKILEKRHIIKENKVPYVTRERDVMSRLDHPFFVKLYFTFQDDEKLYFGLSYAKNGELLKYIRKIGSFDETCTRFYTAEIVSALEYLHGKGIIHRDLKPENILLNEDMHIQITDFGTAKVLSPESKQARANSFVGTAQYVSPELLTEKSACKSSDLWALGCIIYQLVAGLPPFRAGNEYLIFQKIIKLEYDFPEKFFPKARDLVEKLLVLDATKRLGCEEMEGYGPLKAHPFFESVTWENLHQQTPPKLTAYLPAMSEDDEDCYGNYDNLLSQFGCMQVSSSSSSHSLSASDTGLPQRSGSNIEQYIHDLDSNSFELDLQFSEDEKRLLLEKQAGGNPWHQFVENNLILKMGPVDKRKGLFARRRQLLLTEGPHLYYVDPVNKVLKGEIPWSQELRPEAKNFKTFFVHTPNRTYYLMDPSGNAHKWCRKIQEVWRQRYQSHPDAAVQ
Description: Inhibition of PDK1 by Z'-LYTE kinase activity assay.

In another data set the test system is HeLa. Description: Growth inhibition of human HeLa cells after 72 hrs by ATPlite assay. Type of data set: functional. Put shortly: as §1
For a further data set, the system named is Liver microsomes. Description: Metabolic stability in rat liver microsomes. Type of data set: ADME, Microsome. The essentials:
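Rat liver microsomes (1 mg/ml protein) with 4µM compound in 50mM phosphate pH 7.2. Pre-incubated 5 min at 37.5 °C, then started with 2mM NADPH and run 1 h. Samples taken every 15 min, quenched in methanol with internal standard, analyzed by LC-MS. Duplicate runs alongside two control compounds of known half-life. Half-life reported.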
(Liver microsomes are vesicles of endoplasmic reticulum, rich in cytochrome P450 enzymes.)

For the next data set, the system named is Plasma. The data set is described as follows: Metabolic stability in rat plasma assessed as compound remaining at 1 uM after 60 mins by Lc/Ms method. Particulars: 1 h. The data set is classed as ADME, cell-free. Put shortly: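 Compound at 1 µM (2.5% DMSO final) in fresh rat plasma at 37 °C. Stopped at 0, 30 and 60 min with two volumes methanol plus internal standard, then LC-MS. Percent parent remaining relative to 0 min, from peak area ratios to internal standard. Duplicate runs, with a plasma-labile positive control.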

Active and inactive are the calls of the source. No cut-off for these calls is given here.

Sequence of RAC-alpha serine/threonine-protein kinase (Homo sapiens) (P31749 whole entry): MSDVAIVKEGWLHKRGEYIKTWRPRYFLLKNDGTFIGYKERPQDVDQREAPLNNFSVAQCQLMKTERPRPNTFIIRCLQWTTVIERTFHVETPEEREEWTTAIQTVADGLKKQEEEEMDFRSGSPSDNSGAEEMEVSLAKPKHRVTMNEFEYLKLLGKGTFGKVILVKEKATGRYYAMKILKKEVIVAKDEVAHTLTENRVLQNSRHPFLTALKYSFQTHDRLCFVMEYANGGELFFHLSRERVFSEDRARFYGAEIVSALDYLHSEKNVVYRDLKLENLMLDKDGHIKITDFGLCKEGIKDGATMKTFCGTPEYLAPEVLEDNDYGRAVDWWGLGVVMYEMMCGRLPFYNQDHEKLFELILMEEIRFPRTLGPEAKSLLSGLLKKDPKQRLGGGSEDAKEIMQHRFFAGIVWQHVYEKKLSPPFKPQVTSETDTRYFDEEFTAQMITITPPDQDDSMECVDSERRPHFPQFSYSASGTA
Sequence of Phosphatidylinositol 4,5-bisphosphate 3-kinase catalytic subunit alpha isoform (P42336 whole entry, canonical isoform): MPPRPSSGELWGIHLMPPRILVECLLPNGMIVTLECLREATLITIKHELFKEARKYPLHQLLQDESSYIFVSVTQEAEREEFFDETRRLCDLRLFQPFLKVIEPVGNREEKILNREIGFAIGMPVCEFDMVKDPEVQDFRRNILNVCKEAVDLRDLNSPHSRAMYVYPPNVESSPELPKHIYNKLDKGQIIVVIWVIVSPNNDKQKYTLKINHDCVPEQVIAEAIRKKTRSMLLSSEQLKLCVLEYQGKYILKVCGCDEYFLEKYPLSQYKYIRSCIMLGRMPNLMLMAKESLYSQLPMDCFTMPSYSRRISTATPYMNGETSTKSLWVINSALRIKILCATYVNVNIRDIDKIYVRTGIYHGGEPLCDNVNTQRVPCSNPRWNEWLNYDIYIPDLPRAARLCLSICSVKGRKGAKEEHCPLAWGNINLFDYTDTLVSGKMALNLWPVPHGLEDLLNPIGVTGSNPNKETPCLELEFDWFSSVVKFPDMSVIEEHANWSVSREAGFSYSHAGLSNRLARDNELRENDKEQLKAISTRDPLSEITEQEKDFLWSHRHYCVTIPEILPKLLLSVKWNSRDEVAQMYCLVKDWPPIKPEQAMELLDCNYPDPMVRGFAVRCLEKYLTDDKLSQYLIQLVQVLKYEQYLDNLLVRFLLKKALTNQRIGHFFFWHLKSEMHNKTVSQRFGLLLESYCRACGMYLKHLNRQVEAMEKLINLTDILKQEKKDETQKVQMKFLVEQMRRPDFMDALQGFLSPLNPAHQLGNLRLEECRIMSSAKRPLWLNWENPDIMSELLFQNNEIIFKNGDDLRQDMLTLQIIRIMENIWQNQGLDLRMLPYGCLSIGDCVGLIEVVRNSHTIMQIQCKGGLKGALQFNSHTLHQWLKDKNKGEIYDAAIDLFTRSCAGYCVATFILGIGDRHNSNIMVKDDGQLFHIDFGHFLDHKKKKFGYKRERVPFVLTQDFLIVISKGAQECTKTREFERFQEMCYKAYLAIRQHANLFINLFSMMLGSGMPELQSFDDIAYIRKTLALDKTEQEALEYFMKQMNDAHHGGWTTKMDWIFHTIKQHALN
Sequence of Phosphatidylinositol 4,5-bisphosphate 3-kinase catalytic subunit gamma isoform (P48736 whole entry, the tested form may be a part, canonical isoform): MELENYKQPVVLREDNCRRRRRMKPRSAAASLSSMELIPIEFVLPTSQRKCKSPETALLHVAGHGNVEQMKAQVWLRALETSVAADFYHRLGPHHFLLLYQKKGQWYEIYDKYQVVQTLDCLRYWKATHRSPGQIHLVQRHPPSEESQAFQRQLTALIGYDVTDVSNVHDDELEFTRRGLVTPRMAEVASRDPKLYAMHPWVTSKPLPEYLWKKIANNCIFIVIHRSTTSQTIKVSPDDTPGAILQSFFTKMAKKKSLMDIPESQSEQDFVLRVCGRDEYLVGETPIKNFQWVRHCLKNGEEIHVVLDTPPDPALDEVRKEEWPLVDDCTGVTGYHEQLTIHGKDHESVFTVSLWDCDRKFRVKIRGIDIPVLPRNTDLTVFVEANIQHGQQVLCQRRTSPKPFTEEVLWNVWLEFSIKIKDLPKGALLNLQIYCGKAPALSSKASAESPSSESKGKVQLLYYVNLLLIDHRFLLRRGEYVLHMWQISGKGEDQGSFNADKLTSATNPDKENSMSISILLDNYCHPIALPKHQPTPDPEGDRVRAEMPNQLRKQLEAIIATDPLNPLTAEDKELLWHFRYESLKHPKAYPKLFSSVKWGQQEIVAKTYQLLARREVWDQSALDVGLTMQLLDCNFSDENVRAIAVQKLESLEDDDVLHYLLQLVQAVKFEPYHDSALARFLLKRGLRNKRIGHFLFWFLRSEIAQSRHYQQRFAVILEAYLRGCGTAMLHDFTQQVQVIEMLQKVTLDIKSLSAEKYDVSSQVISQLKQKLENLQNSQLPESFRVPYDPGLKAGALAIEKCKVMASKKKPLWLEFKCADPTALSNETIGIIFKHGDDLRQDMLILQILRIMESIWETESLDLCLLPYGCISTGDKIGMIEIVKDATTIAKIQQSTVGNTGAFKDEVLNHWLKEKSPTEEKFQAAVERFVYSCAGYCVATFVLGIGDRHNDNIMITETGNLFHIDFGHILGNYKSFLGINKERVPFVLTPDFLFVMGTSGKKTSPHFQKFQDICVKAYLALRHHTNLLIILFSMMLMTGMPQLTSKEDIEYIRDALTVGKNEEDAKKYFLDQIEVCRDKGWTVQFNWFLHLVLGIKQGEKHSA

A word on the IC50: it is the concentration needed to halve the response being measured. One may read the GI50 as the concentration at which growth is held to half of that of the control. Read a low GI50 as more potent growth inhibition. `Nc1ccc(C#Cc2n[nH]c3ccccc23)cc1`: the half-maximal inhibitory concentration (IC50) in data set [1] was 4.97 µM; in data set [2], 1.05 µM; in data set [3], more than 100 µM; in data set [5], more than 100 µM; in [6] it was 10.8 µM; in data set [7] it was 39.2 µM. The GI50 in the data set on MDA-MB-231 stood at 8.28 µM; with PC-3, 2.51 µM; in the data set with MCF7, 3.23 µM. The inhibition result in [4] was “inactive”.
As for `C(#Cc1n[nH]c2ccccc12)c1ccsc1`, the IC50 in [1], in [2], in [6] and in data set [7] was more than 100 µM each time. For the same compound, in data set [4], the inhibition result was “inactive”.
In the case of `Nc1cccc(C#Cc2n[nH]c3ccccc23)c1`, the GI50 in the data set on MDA-MB-231 was found to be 8.29 µM; in the data set with HeLa, 5.21 µM; in the data set on PC-3, 2.84 µM; with MCF7 it was 10.4 µM. In addition, the IC50 in data set [3] and in data set [5] was more than 100 µM in each case. Besides, the inhibition entry in data set [4] is “inactive”. Also, the t1/2 in the data set with Liver microsomes was more than 1 h. In addition, in the data set on Plasma, the Stability is 100%.
For the compound `C(#Cc1n[nH]c2ccccc12)c1ccccn1`, the concentration for half-maximal inhibition (IC50) in data set [1] was more than 100 µM; in data set [2], more than 100 µM; in data set [6], more than 50 µM; in [7], more than 25 µM. The inhibition result in data set [4] is “inactive”.
As for `CN(C)CC#Cc1n[nH]c2ccccc12`, the IC50 in data set [1] was more than 100 µM; in data set [2] it was more than 50 µM; in [6], more than 50 µM; in data set [7], more than 100 µM. Besides, the inhibition result in data set [4] is “inactive”.
With `C(#CC1CC1)c1n[nH]c2ccccc12`, the concentration for half-maximal inhibition (IC50) was more than 100 µM in data set [1], more than 100 µM in [2], more than 50 µM in data set [6] and more than 100 µM in data set [7]. Also, the inhibition result in data set [4] is “inactive”.
For `C(#CC1CCCC1)c1n[nH]c2ccccc12`, the IC50 in [1] is more than 100 µM; in data set [2], more than 100 µM; in data set [6], more than 50 µM; in data set [7], more than 100 µM. Also, in data set [4], the inhibition result was “inactive”.
As to `Fc1cc(F)cc(C#Cc2n[nH]c3ccccc23)c1`, the half-maximal inhibitory concentration (IC50) is more than 100 µM in [1], more than 100 µM in data set [2], more than 200 µM in data set [6] and more than 100 µM in [7]. Besides, the inhibition result in data set [4] was “inactive”.
Consider `C(#Cc1n[nH]c2ccccc12)c1cccnc1`, for which the half-inhibitory concentration (IC50) in data set [1] is more than 100 µM; in data set [6], more than 50 µM. Further, the GI50 in the data set with MDA-MB-231 turned out to be 10.5 µM; in the data set with HeLa it was 5.21 µM; in the data set with PC-3 it was 6.81 µM; in the data set on MCF7, 3.66 µM. For the same compound, in data set [4], the inhibition result is “inactive”.
As for `FC(F)(F)c1cc(C#Cc2n[nH]c3ccccc23)cc(C(F)(F)F)c1`, the half-maximal inhibitory concentration (IC50) in [1], in data set [2], in data set [6] and in [7] was more than 100 µM throughout. In addition, in [4], the inhibition result is “inactive”.
On to `Nc1ccccc1C#Cc1n[nH]c2ccccc12`, for which the IC50 in data set [1] is more than 100 µM; in data set [2], more than 100 µM; in data set [6] it was more than 50 µM; in data set [7], more than 100 µM. In addition, the inhibition entry in data set [4] is “inactive”.
On to `N#Cc1ccc(C#Cc2n[nH]c3ccccc23)cc1`, for which the IC50 is more than 100 µM in data set [1], more than 100 µM in [2], more than 50 µM in [6] and more than 100 µM in data set [7]. In data set [4], the inhibition entry was “inactive”.
In the case of `C(#Cc1n[nH]c2ncccc12)c1cccnc1`, the concentration for half-maximal inhibition (IC50) in data set [1] was 5 µM; in [2], 9 µM; in [6], more than 10 µM; in data set [7] it was more than 50 µM. Besides, in [4], the inhibition entry was “inactive”.
Consider `C(#Cc1n[nH]c2ncccc12)c1ccncc1`, for which the figures for the IC50 in [2] and in [7] were 3.05 µM and more than 50 µM, respectively. Also, the inhibition entry in data set [4] was “inactive”.
Regarding `C(#Cc1n[nH]c2ccccc12)c1ccccc1`, the IC50 in [1] is more than 100 µM; in [2] it was more than 100 µM; in data set [6], more than 50 µM; in data set [7], more than 50 µM. The inhibition result in [4] is “inactive”.
